ChEMBL document CHEMBL3774372, “Design, physico-chemical properties and biological evaluation of some new N-[(phenoxy)alkyl]- and N-{2-[2-(phenoxy)ethoxy]ethyl}aminoalkanols as anticonvulsant agents” (Bioorg Med Chem, 2016)
The source made the active and inactive calls.

Columns and labels:
Rattus norvegicus [1] = test: Anticonvulsant activity in rat assessed as protection against maximal electric shock-induced seizures at 30 mg/kg, po measured after 1 hr; format: functional, organism-based
In short: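 Rats dosed ip or orally as 0.5% methylcellulose suspension; maximal electroshock at listed time. Protection = abolition of hindlimb tonic extension; 4 rats per group, scored protected/tested.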

Mus musculus [2] = test: Neurotoxicity in mouse at 100 mg/kg, ip after 0.5 hrs by rotarod test; format: toxicity, organism-based; conditions: in vivo
In short: (§1)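 Mice were dosed ip with compound suspended in 0.5% methylcellulose. Rotarod: a 1 in. knurled rod turning at 6 rpm. Neurotoxicity was scored as failure to stay on the rod for at least 1 min in each of three trials. Results are given as the number of animals affected out of the number tested.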

Mus musculus [3] = test: Anticonvulsant activity in mouse assessed as protection against maximal electric shock-induced seizures at 100 mg/kg, ip measured after 4 hrs; format: functional, organism-based
In short: (§2)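 Mice dosed ip with suspension in 0.5% methylcellulose; maximal electroshock applied at the listed time after dosing. Protection = abolition of hindlimb tonic extension component of seizure; reported as animals protected/animals tested.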

Rattus norvegicus [4] = test: Neurotoxicity in rat at 30 mg/kg, po after 0.5 hrs by rotarod test; format: toxicity, organism-based; conditions: in vivo
Mus musculus [5] = test: Neurotoxicity in mouse at 300 mg/kg, ip after 4 hrs by rotarod test; format: toxicity, organism-based; conditions: in vivo; in short: as §1
Mus musculus [6] = test: Anticonvulsant activity in mouse assessed as protection against maximal electric shock-induced seizures at 300 mg/kg, ip measured after 4 hrs; format: functional, organism-based; in short: as §2
Rattus norvegicus [7] = test: Neurotoxicity in rat at 30 mg/kg, po after 4 hrs by rotarod test; format: toxicity, organism-based; conditions: in vivo
Rattus norvegicus [8] = test: Anticonvulsant activity in rat assessed as protection against maximal electric shock-induced seizures at 30 mg/kg, po measured after […]; format: functional, organism-based
Mus musculus [9] = test: Neurotoxicity in mouse at 30 mg/kg, ip after 4 hrs by rotarod test; format: toxicity, organism-based; conditions: in vivo; in short: as §1
Mus musculus [10] = test: Anticonvulsant activity in mouse assessed as protection against maximal electric shock-induced seizures at 100 mg/kg, ip measured after 0.5 hrs; format: functional, organism-based; in short: as §2
Mus musculus [11] = test: Neurotoxicity in mouse at 30 mg/kg, ip after 0.5 hrs by rotarod test; format: toxicity, organism-based; conditions: in vivo; in short: as §1
Rattus norvegicus [12] = test: Neurotoxicity in rat at 30 mg/kg, po after 2 hrs by rotarod test; format: toxicity, organism-based; conditions: in vivo
Mus musculus [13] = test: Anticonvulsant activity in mouse assessed as protection against maximal electric shock-induced seizures at 30 mg/kg, ip measured after 4 hrs; format: functional, organism-based; in short: as §2
Rattus norvegicus [14] = test: Neurotoxicity in rat at 30 mg/kg, po after […] by rotarod test; format: toxicity, organism-based; conditions: in vivo
Mus musculus [15] = test: Anticonvulsant activity in mouse assessed as protection against subcutaneous pentylenetetrazol-induced seizures at 100 mg/kg, ip measured after 0.5 hrs; format: functional, organism-based
In short: (§3)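 Mice dosed ip as 0.5% methylcellulose suspension; pentylenetetrazole 85 mg/kg in 0.9% NaCl injected subcutaneously into posterior midline, animals watched at least 30 min. Protection = no threshold seizure (single clonic spasm episode lasting ≥5 s); scored protected/tested.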

Mus musculus [16] = test: Anticonvulsant activity in mouse assessed as protection against subcutaneous pentylenetetrazol-induced seizures at 300 mg/kg, ip measured after 0.5 hrs; format: functional, organism-based; in short: as §3
Mus musculus [17] = test: Anticonvulsant activity in mouse assessed as protection against subcutaneous pentylenetetrazol-induced seizures at 30 mg/kg, ip measured after 0.5 hrs; format: functional, organism-based; in short: as §3
Rattus norvegicus [18] = test: Neurotoxicity in rat at 30 mg/kg, po after 1 hr by rotarod test; format: toxicity, organism-based; conditions: in vivo
Mus musculus [19] = test: Neurotoxicity in mouse at 100 mg/kg, ip after 4 hrs by rotarod test; format: toxicity, organism-based; conditions: in vivo; in short: as §1
Mus musculus [20] = test: Anticonvulsant activity in mouse assessed as protection against maximal electric shock-induced seizures at 30 mg/kg, ip measured after 0.5 hrs; format: functional, organism-based; in short: as §2
Mus musculus [21] = test: Anticonvulsant activity in mouse assessed as protection against maximal electric shock-induced seizures at 300 mg/kg, ip measured after 0.5 hrs; format: functional, organism-based; in short: as §2
Mus musculus [22] = test: Anticonvulsant activity in mouse assessed as protection against subcutaneous pentylenetetrazol-induced seizures at 30 mg/kg, ip measured after 4 hrs; format: functional, organism-based; in short: as §3
Mus musculus [23] = test: Anticonvulsant activity in mouse assessed as protection against subcutaneous pentylenetetrazol-induced seizures at 100 mg/kg, ip measured after 4 hrs; format: functional, organism-based; in short: as §3
Mus musculus [24] = test: Anticonvulsant activity in mouse assessed as protection against subcutaneous pentylenetetrazol-induced seizures at 300 mg/kg, ip measured after 4 hrs; format: functional, organism-based; in short: as §3
Mus musculus [25] = test: Neurotoxicity in mouse at 300 mg/kg, ip after 0.5 hrs by rotarod test; format: toxicity, organism-based; conditions: in vivo; in short: as §1
Vibrio harveyi [26] = test: Mutagenicity in Vibrio harveyi BB7M assessed as number of colonies after 48 hrs (reference value: 13 to 14 no_unit); format: ADME, organism-based; conditions: in vivo
In short: (§4)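 Vibrio harveyi mutagenicity test: test compound was added to exponentially growing cultures (A600 = 0.1, 30 °C) and grown to OD600 0.3–0.4. Then 5 × 10^6 cells were plated on BOSS agar with neomycin (final 100 µg/mL) and incubated 48 h at 30 °C. Neomycin-resistant colonies were counted. Triplicate; controls were water, DMSO and NQNO 40 ng/mL.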

Vibrio harveyi [27] = test: Mutagenicity in Vibrio harveyi BB7X assessed as number of colonies after 48 hrs (reference value: 15 to 16 no_unit); format: ADME, organism-based; conditions: in vivo; in short: as §4
Vibrio harveyi [28] = test: Antimutagenic activity against Vibrio harveyi BB7XM assessed as inhibition of NQNO-induced mutagenicity after 48 hrs; format: functional
In short: (§5)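 V. harveyi cultures grown exponentially to A600 0.1 at 30 °C, exposed to test compound for 15 min, then to NQNO, and grown on to A600 0.3–0.4. 5 × 10⁶ cells plated on BOSS agar with neomycin (100, final). Neomycin-resistant colonies counted after 48 h at 30 °C. Result given as % inhibition of NQNO mutagenicity; three independent repeats.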

Vibrio harveyi [29] = test: Mutagenicity in Vibrio harveyi BB7XM assessed as number of colonies after 48 hrs (reference value: 14 no_unit); format: ADME, organism-based; conditions: in vivo; in short: as §4
Vibrio harveyi [30] = test: Antimutagenic activity against Vibrio harveyi BB7M assessed as inhibition of NQNO-induced mutagenicity after 48 hrs; format: functional; in short: as §5
in vitro [31] = conditions: mouse, liver microsomes
Vibrio harveyi [32] = test: Antimutagenic activity against Vibrio harveyi BB7X assessed as inhibition of NQNO-induced mutagenicity after 48 hrs; format: functional; in short: as §5
Vibrio harveyi [33] = test: Mutagenicity in Vibrio harveyi BB7 assessed as number of colonies after 48 hrs (reference value: 13 to 14 no_unit); format: ADME, organism-based; conditions: in vivo; in short: as §4
Vibrio harveyi [34] = test: Antimutagenic activity against Vibrio harveyi BB7 assessed as inhibition of NQNO-induced mutagenicity after 48 hrs; format: functional; in short: as §5
in vitro [35] = conditions: mouse, liver microsomes; remark: listed apart in the source
[36] = Retention time of the compound in mouse liver microsomes at 20 uM preincubated for 15 mins followed by addition of NADPH-regenerating system measured after 5 to 90 mins by […] analysis; format: ADME
In short: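 Mouse liver microsomes (0.4 mg/mL) with test compound (20 µM) in 100 mM potassium phosphate, pH 7.4, were preincubated 15 min at 37 °C. An NADPH-regenerating system was then added and incubation ran 5–90 min at 37 °C. Levallorphan (20 µM) served as internal standard, and reactions were quenched with perchloric acid. The supernatant was analysed by UPLC/MS. Duplicate incubations.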

Structure (SMILES): Cc1cc(C)c(OCCNCC(O)c2ccccc2)c(C)c1 (centres undefined)
- Activity (Rattus norvegicus [1]): inactive
- Activity (Mus musculus [2]): Non-toxic
- Activity (Mus musculus [3]): inactive
- Activity (Rattus norvegicus [4]): Non-toxic
- Activity (Mus musculus [5]): Non-toxic
- Activity (Mus musculus [6]): Active
- Activity (Rattus norvegicus [7]): Non-toxic
- Activity (Rattus norvegicus [8]): inactive
- Activity (Mus musculus [9]): Non-toxic
- Activity (Mus musculus [10]): Active
- Activity (Mus musculus [11]): Non-toxic
- Activity (Rattus norvegicus [12]): Non-toxic
- Activity (Mus musculus [13]): inactive
- Activity (Rattus norvegicus [14]): Non-toxic
- Activity (Mus musculus [15]): inactive
- Activity (Mus musculus [16]): inactive
- Activity (Mus musculus [17]): inactive
- Activity (Rattus norvegicus [18]): Non-toxic
- Activity (Mus musculus [19]): Non-toxic
- Activity (Mus musculus [20]): inactive
- Activity (Mus musculus [21]): Active

Structure (SMILES): Cc1cccc(OCCNCC(O)c2ccccc2)c1C (centres undefined)
- Activity (Mus musculus [3]): inactive
- Activity (Mus musculus [5]): Non-toxic
- Activity (Mus musculus [22]): inactive
- Activity (Mus musculus [6]): inactive
- Activity (Mus musculus [9]): Non-toxic
- Activity (Mus musculus [10]): inactive
- Activity (Mus musculus [11]): Non-toxic
- Activity (Mus musculus [23]): inactive
- Activity (Mus musculus [13]): inactive
- Activity (Mus musculus [15]): inactive
- Activity (Mus musculus [16]): inactive
- Activity (Mus musculus [24]): inactive
- Activity (Mus musculus [20]): inactive
- Activity (Mus musculus [21]): inactive

Structure (SMILES): CCC(CO)NCCOCCOc1c(C)cccc1C (centres undefined)
- Activity (Mus musculus [2]): Toxic
- Activity (Mus musculus [3]): inactive
- Activity (Mus musculus [22]): inactive
- Activity (Mus musculus [9]): Non-toxic
- Activity (Mus musculus [10]): Active
- Activity (Mus musculus [11]): Non-toxic
- Activity (Mus musculus [13]): inactive
- Activity (Mus musculus [15]): inactive
- Activity (Mus musculus [17]): inactive
- Activity (Mus musculus [25]): Toxic
- Activity (Mus musculus [24]): inactive
- Activity (Mus musculus [20]): inactive

Structure (SMILES): Cc1cc(C)c(OCCOCCNC(C)CO)c(C)c1 (centres undefined)
- Activity (Vibrio harveyi [26]): 19
- Activity (Vibrio harveyi [27]): 24
- inhibition (INH) (Vibrio harveyi [28]): 43%
- Activity (Vibrio harveyi [29]): 24
- inhibition (INH) (Vibrio harveyi [30]): 62%
- Activity (Mus musculus [22]): inactive
- microsomal CLint at 20 µM (in vitro [31]): 13 µL/min/mg
- inhibition (INH) (Vibrio harveyi [32]): 38%
- Activity (Mus musculus [9]): Non-toxic
- Activity (Mus musculus [10]): Active
- Activity (Vibrio harveyi [33]): 25
- Activity (Mus musculus [11]): Non-toxic
- Activity (Mus musculus [23]): inactive
- Activity (Mus musculus [13]): inactive
- Activity (Mus musculus [15]): inactive
- inhibition (INH) (Vibrio harveyi [34]): 81%
- Activity (Mus musculus [17]): inactive
- Activity (Mus musculus [25]): Toxic
- Activity (Mus musculus [19]): Non-toxic
- Activity (Mus musculus [20]): inactive
- half-life at 20 µM (in vitro [35]): 2.27 h
- Retention_time [36]: 4.31 min

Structure (SMILES): Cc1cccc(C)c1OCCOCCNC(C)CO (centres undefined)
- Activity (Vibrio harveyi [26]): 27
- Activity (Vibrio harveyi [27]): 29
- inhibition (INH) (Vibrio harveyi [28]): 48%
- Activity (Vibrio harveyi [29]): 19
- inhibition (INH) (Vibrio harveyi [30]): 75%
- Activity (Mus musculus [2]): Toxic
- Activity (Mus musculus [3]): inactive
- Activity (Mus musculus [5]): Non-toxic
- Activity (Mus musculus [22]): inactive
- inhibition (INH) (Vibrio harveyi [32]): 27%
- Activity (Mus musculus [9]): Non-toxic
- Activity (Vibrio harveyi [33]): 24
- Activity (Mus musculus [11]): Non-toxic
- Activity (Mus musculus [23]): inactive
- Activity (Mus musculus [13]): inactive
- inhibition (INH) (Vibrio harveyi [34]): 70%
- Activity (Mus musculus [17]): inactive
- Activity (Mus musculus [25]): Toxic
- Activity (Mus musculus [19]): Non-toxic
- Activity (Mus musculus [20]): inactive
